Assay [1] concerns Calf thymus DNA. Briefly: Apparent binding constant against calf thymus DNA-drug complex; d indicates solubility too low for determination. As to conditions: Bos taurus. The assay is classed as nucleic-acid assay. An outline of the steps:
(§1)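 Calf thymus DNA; apparent binding constant and apparent number of drug binding sites per base pair, taken from a Scatchard plot of binding isotherms obtained by spectral titration. Run in 0.01 M phosphate buffer, pH 7.0, at 20 °C.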

Assay [2] relates to P388. Briefly: Concentration of compound required for 50% inhibition of incorporation of labeled uridine by P388 cells for the synthesis of RNA (in vitro); Solubility too low. The class given is functional, cell-based. As to conditions: Mus musculus.
The test system of assay [3] is Calf thymus DNA. Briefly: Apparent number of binding sites per base pairs in DNA; d indicates solubility too low for determination. The assay is classed as nucleic-acid assay. The conditions noted are these: Bos taurus. An outline of the steps:
as §1

Assay [4] has as its system P388. As to the kind of experiment: Concentration of compound required for 50% inhibition of incorporation of labeled thymidine by p388 cells for synthesis of DNA (in vitro); Solubility too low. The class given is functional, cell-based. The conditions noted are these: Mus musculus.
Assay [5] concerns P388. Briefly: Concentration required for 50% inhibition of incorporation of labeled thymidine by p388 cells for synthesis of DNA (in vitro); e indicates values are high and variable. The conditions noted are these: Mus musculus. The assay is classed as functional, cell-based.
Assay [6] has as its system P388. Briefly: Concentration required for 50% inhibition of incorporation of labeled uridine by P388 cells for the synthesis of RNA (in vitro); e indicates values are high and variable. The assay is classed as functional, cell-based. The conditions noted are these: Mus musculus.
The subject of assay [7] is Calf thymus DNA. As to the kind of experiment: Apparent number of binding sites per base pairs in DNA; Not measurable. As to conditions: Bos taurus. The assay is classed as nucleic-acid assay. The procedure, abridged: (§2)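 Calf thymus DNA; spectral titration; binding isotherms in 0.01 M phosphate buffer, pH 7.0, 20 °C; Kapp (per base pair) and Bapp (drug binding sites per base pair) taken from Scatchard plot.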

The subject of assay [8] is P388. As to the kind of experiment: Median survival time of the P388 cells implanted CDF1 male mice in vivo. The assay is classed as functional. As to conditions: Mus musculus. The procedure, abridged: (§3)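 CDF1 male mice, groups of seven, given 10^6 P388 cells ip on day 0; drug ip in 5% DMSO–saline on days 1, 5 and 9; controls received vehicle; range of doses tested, optimal nontoxic dose listed; median survival time; %ILS = (treated − control)/control × 100; average of two or more experiments.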

The subject of assay [9] is P388. As to the kind of experiment: Percent of increased life span of P388 cells implanted CDF1 male mice. The class given is functional. The conditions noted are these: Mus musculus. An outline of the steps: as §3
Assay [10] deals with P388. Briefly: Optimal dose for antitumor activity was measured in P388 cells of CDF1 male mice in vivo. The class given is functional. The conditions noted are these: Mus musculus. An outline of the steps:
as §3

A further assay concerns CCRF-CEM. As to the kind of experiment: In vitro antitumor activity against human lymphoblastic leukemia cells. The assay is classed as functional. An outline of the steps: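 Human lymphoblastic leukemia CCRF-CEM cells grown in suspension culture; growth inhibition in vitro; ID50 (ng/mL) reported as the 50% inhibitory dose.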
Assay [11] deals with Calf thymus DNA. Briefly: Apparent binding constant against calf thymus DNA-drug complex; Not measurable. As to conditions: Bos taurus. The class given is nucleic-acid assay. The procedure, abridged:
as §2

The subject of assay [12] is P388. Briefly: Concentration required for 50% inhibition of incorporation of labeled uridine by P388 cells for the synthesis of RNA (in vitro); Not determined because of lack of DNA binding. The conditions noted are these: Mus musculus. The class given is functional, cell-based.
In assay [13] the test system is P388. As to the kind of experiment: Concentration required for 50% inhibition of incorporation of labeled thymidine by p388 cells for synthesis of DNA (in vitro); Not determined because of lack of DNA binding. The assay is classed as functional, cell-based. The conditions noted are these: Mus musculus.
Assay [14] relates to P388. Briefly: Concentration of compound required for 50% inhibition of synthesis of RNA in cultured P388 cells. The class given is functional. As to conditions: Mus musculus, read-out: ED50 (the source's name).
For assay [15], the system named is P388. As to the kind of experiment: Concentration of compound required for 50% inhibition of synthesis of DNA in cultured P388 cells. The class given is functional. The conditions noted are these: Mus musculus, read-out: ED50 (the source's name).

Each structure is given as a SMILES string. In brackets after ≈: the same amount, converted by molar mass.

Regarding `CCCCCCCCC/N=c1/cc(C(=O)N[C@@H]2C(=O)N[C@H](C(C)C)C(=O)N3CCC[C@@H]3C(=O)N(C)CC(=O)N(C)[C@@H](C(C)C)C(=O)O[C@@H]2C)c2nc3c(C(=O)N[C@H]4C(=O)N[C@@H](C(C)C)C(=O)N5CCC[C@H]5C(=O)N(C)CC(=O)N(C)[C@H](C(C)C)C(=O)O[C@H]4C)c(N)c(O)c(C)c3oc-2c1C`, in the assay with Calf thymus DNA [1], the K app entry was “Not measurable”. Moreover, the ED50 entry in the assay with P388 [2] and with P388 [4] was “Solubility too low” in each case. The Bapp entry with Calf thymus DNA [3] is reported as “Not measurable”.

Regarding `Cc1c2oc3c(C)c(OC(=O)Cc4ccc(Cl)c(Cl)c4)cc(C(=O)N[C@@H]4C(=O)N[C@H](C(C)C)C(=O)N5CCC[C@@H]5C(=O)N(C)CC(=O)N(C)[C@@H](C(C)C)C(=O)O[C@@H]4C)c3nc-2c(C(=O)N[C@H]2C(=O)N[C@@H](C(C)C)C(=O)N3CCC[C@H]3C(=O)N(C)CC(=O)N(C)[C@H](C(C)C)C(=O)O[C@H]2C)c(N)c1=O`, the ED50 entry in the assay with P388 [5] is “High and variable values”; with P388 [6], “High and variable values”. The Bapp result in the assay on Calf thymus DNA [7] is “Not measurable”. In the assay on P388 [8], the MST turned out to be 21 days. Besides, in the assay on P388 [9], the ILS amounted to 100%. The compound also displayed an Optimal dose in the assay on P388 [10] of 0.5 mg/kg. The compound also showed an ID50 in the assay with CCRF-CEM of 0.65 µg/mL (≈ 0.446 µM). In the assay on Calf thymus DNA [11], the K app entry was “Not measurable”.

For the compound `Cc1c2oc3c(C)ccc(C(=O)N[C@@H]4C(=O)N[C@H](C(C)C)C(=O)N5CCC[C@@H]5C(=O)N(C)CC(=O)N(C)[C@@H](C(C)C)C(=O)O[C@@H]4C)c3nc-2c(C(=O)N[C@H]2C(=O)N[C@@H](C(C)C)C(=O)N3CCC[C@H]3C(=O)N(C)CC(=O)N(C)[C@H](C(C)C)C(=O)O[C@H]2C)c(NCCCCCCCCN)c1=O`, the ED50 result in the assay with P388 [12] and with P388 [13] was “Not measurable” in each case.

Turning to `Cc1c2oc3c(C)c(O)c(N)c(C(=O)N[C@@H]4C(=O)N[C@H](C(C)C)C(=O)N5CCC[C@H]5C(=O)N(C)CC(=O)N(C)[C@@H](C(C)C)C(=O)O[C@@H]4C)c3nc-2c(C(=O)N[C@@H]2C(=O)N[C@H](C(C)C)C(=O)N3CCC[C@H]3C(=O)N(C)CC(=O)N(C)[C@@H](C(C)C)C(=O)O[C@@H]2C)c/c1=N/Cc1ccc(Cl)c(Cl)c1`, the EC50 in the assay with P388 [14] came out at 96 nM; with P388 [15], 418 nM.

With `CCCCCCCCCCCNc1c(C(=O)N[C@H]2C(=O)N[C@@H](C(C)C)C(=O)N3CCC[C@H]3C(=O)N(C)CC(=O)N(C)[C@H](C(C)C)C(=O)O[C@H]2C)c2nc3c(C(=O)N[C@@H]4C(=O)N[C@H](C(C)C)C(=O)N5CCC[C@@H]5C(=O)N(C)CC(=O)N(C)[C@@H](C(C)C)C(=O)O[C@@H]4C)ccc(C)c3oc-2c(C)c1=O`, the ED50 entry in the assay on P388 [12] and in the assay with P388 [13] was “Not measurable” each time.

With `Cc1c2oc3c(C)c(OC(=O)c4ccccc4)cc(C(=O)N[C@@H]4C(=O)N[C@H](C(C)C)C(=O)N5CCC[C@@H]5C(=O)N(C)CC(=O)N(C)[C@@H](C(C)C)C(=O)O[C@@H]4C)c3nc-2c(C(=O)N[C@H]2C(=O)N[C@@H](C(C)C)C(=O)N3CCC[C@H]3C(=O)N(C)CC(=O)N(C)[C@H](C(C)C)C(=O)O[C@H]2C)c(N)c1=O`, the ED50 result was “High and variable values” with P388 [5]; “High and variable values” in the assay on P388 [6]. For the same compound, the Bapp result in the assay on Calf thymus DNA [7] is “Not measurable”. Besides, the K app entry with Calf thymus DNA [11] is recorded as “Not measurable”.

Regarding `CCCCCCCOc1cc(C(=O)N[C@@H]2C(=O)N[C@H](C(C)C)C(=O)N3CCC[C@@H]3C(=O)N(C)CC(=O)N(C)[C@@H](C(C)C)C(=O)O[C@@H]2C)c2nc3c(C(=O)N[C@H]4C(=O)N[C@@H](C(C)C)C(=O)N5CCC[C@H]5C(=O)N(C)CC(=O)N(C)[C@H](C(C)C)C(=O)O[C@H]4C)c(N)c(=O)c(C)c-3oc2c1C`, the ED50 entry in the assay with P388 [5] is “High and variable values”; in the assay on P388 [6] it was “High and variable values”. For the same compound, the Bapp entry in the assay on Calf thymus DNA [7] was “Not measurable”. In the assay with Calf thymus DNA [11], the K app entry was “Not measurable”.

Consider `CCCCCCNc1c(C(=O)N[C@H]2C(=O)N[C@@H](C(C)C)C(=O)N3CCC[C@H]3C(=O)N(C)CC(=O)N(C)[C@H](C(C)C)C(=O)O[C@H]2C)c2nc3c(C(=O)N[C@@H]4C(=O)N[C@H](C(C)C)C(=O)N5CCC[C@@H]5C(=O)N(C)CC(=O)N(C)[C@@H](C(C)C)C(=O)O[C@@H]4C)ccc(C)c3oc-2c(C)c1=O`, for which the ED50 entry in the assay on P388 [12] and with P388 [13] was “Not measurable” each time.

For the compound `CCCCCNc1c(C(=O)N[C@H]2C(=O)N[C@@H](C(C)C)C(=O)N3CCC[C@H]3C(=O)N(C)CC(=O)N(C)[C@H](C(C)C)C(=O)O[C@H]2C)c2nc3c(C(=O)N[C@@H]4C(=O)N[C@H](C(C)C)C(=O)N5CCC[C@@H]5C(=O)N(C)CC(=O)N(C)[C@@H](C(C)C)C(=O)O[C@@H]4C)ccc(C)c3oc-2c(C)c1=O`, the ED50 entry in the assay on P388 [12] and in the assay on P388 [13] was “Not measurable” each time.

Consider `CCCCCCCCCNc1c(C(=O)N[C@H]2C(=O)N[C@@H](C(C)C)C(=O)N3CCC[C@H]3C(=O)N(C)CC(=O)N(C)[C@H](C(C)C)C(=O)O[C@H]2C)c2nc3c(C(=O)N[C@@H]4C(=O)N[C@H](C(C)C)C(=O)N5CCC[C@@H]5C(=O)N(C)CC(=O)N(C)[C@@H](C(C)C)C(=O)O[C@@H]4C)ccc(C)c3oc-2c(C)c1=O`, for which the ED50 entry in the assay on P388 [12] and in the assay with P388 [13] was “Not measurable” in each case.

The values above are taken from ChEMBL document CHEMBL1121923, “N2- and C-7 substituted actinomycin D analogues: synthesis, DNA-binding affinity, and biochemical and biological properties. Structure-activity relationship” (J Med Chem, 1981).
